# In article PMC4174992 (The Journal of Physical Chemistry. B, 2014):
# Read-outs that look alike come from different tables or passages of the source.
# Legend:
# [1] = Ion-mobility mass spectrometry; assay type: physicochemical; conditions: IM-MS, 200 μM in water
# Atomic force microscopy = assay type: physicochemical
# In short: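 Samples were N-acetyl/C-amide peptides at 200 μM in water, with no buffer, to slow aggregation and limit charge screening. Peptide stocks were made in filtered deionized water, flash-frozen and kept at −80 °C. AFM height images were taken at 1 Hz with 512 × 512 points, fibrils masked and first-order flattened. Each fibril or granular-aggregate height and length is the mean of 20 measurements.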
# [2] = tested on: embryonic rat hippocampal neurons; conditions: Busciglio and co-workers; cited from earlier work
# [3] = cited from earlier work
substance,measurement,setting,value
"Ac-Aβ(25–35)-NH2: amphipathic amyloid-β fragment containing the hydrophobic hexapeptide GAIIGL (Ac-GSNKGAIIGLM-NH2; UniProt P05067 696-706, looked up, fragment)",largest oligomers observed,[1]; heteroligomers from 1:1 mixture,hexamers and nonamers
same,onset of cross-section deviation from isotropic oligomer model,[1]; indicates extended oligomers,starting at the trimer stage
same,aggregates observed by AFM (1 week),"Atomic force microscopy; 1 week incubated, 200 μM in water, mixture at 1:1",abundant fibrillar aggregates
same,time to fibrillar aggregates,"Atomic force microscopy; fresh peptide, in water",within an hour
Aβ(1–40): full length Aβ isoform,result compared with Aβ(25–35) effect on neurons,[2],similar
NFLVHSS,aggregation strength (class 6 steric zipper),[3]; PDB ID 3FTH,weakly aggregating
YVVFL,aggregation strength (class 6 steric zipper),[3]; PDB 4OLR / 4ONK,weakly aggregating
YVVFV,aggregation strength (class 6 steric zipper),[3]; PDB 4OLR / 4ONK,weakly aggregating
